The target of series [1] is Beta-1 adrenergic receptor (Homo sapiens) (UniProt P08588). Description: Displacement of [125I]-pindolol from human beta1 adrenergic receptor expressed in CHO FLp-In cell membranes at 10 uM incubated for 90 mins under dark condition by scintillation counting analysis relative to control. (In a radioligand displacement assay an active substance lowers the binding of a labelled ligand.)

The next series has as its target 5-HT2B receptor (Homo sapiens, UniProt P41595). Description: Displacement of [3H]-LSD from human 5HT2B stably expressed in HEK cell membranes at 10 uM incubated for 90 mins under dark condition by scintillation counting analysis relative to control. The settings on record: membranes of HEK cells stably expressing human 5HT2B, probe [3H]-LSD.
The target of series [2] is Alpha-2C adrenergic receptor (Homo sapiens) (UniProt P18825). The series is described as follows: Displacement of [3H]-rauwolscine from human adrenergic alpha2C receptor stably expressed in MDCK cell membranes at 10 uM incubated for 90 mins under dark condition by scintillation counting analysis relative to control.
Sequence of Alpha-2C adrenergic receptor (Homo sapiens) (P18825 whole entry): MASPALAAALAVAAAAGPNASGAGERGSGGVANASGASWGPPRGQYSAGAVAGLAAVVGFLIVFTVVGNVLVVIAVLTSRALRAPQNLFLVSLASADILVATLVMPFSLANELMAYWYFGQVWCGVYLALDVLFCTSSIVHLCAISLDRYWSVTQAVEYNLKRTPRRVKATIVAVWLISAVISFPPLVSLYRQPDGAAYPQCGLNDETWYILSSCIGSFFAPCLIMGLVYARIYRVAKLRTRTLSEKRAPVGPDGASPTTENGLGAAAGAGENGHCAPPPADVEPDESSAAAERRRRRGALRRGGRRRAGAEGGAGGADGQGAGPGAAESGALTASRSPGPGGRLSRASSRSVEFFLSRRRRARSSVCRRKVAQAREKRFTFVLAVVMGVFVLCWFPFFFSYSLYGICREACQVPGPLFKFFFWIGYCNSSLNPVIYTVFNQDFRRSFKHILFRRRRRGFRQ
Series [3] can be described thus: Clearance in Sprague-Dawley rat at 20 mg/kg, po. The settings on record: in vivo. The format is ADME, organism-based. In short, it runs like this:
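Male Sprague-Dawley rats (200–250 g, n = 3/group) dosed po at 20 mg/kg in 10% DMSO:90% HP-β-CD. Retro-orbital blood taken from 0.25 to 24 h. Noncompartmental analysis; mean ± SEM.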

A further series deals with Rattus norvegicus. Description: Potentiation of WAY163909-induced neurobiological activity in Sprague-Dawley rat assessed as increase in number of rat choosing WAY163909 associated lever at 2 mg/kg, ip treated 15 mins prior to WAY163909 addition and measured after 15 mins by drug discrimination test (reference value: 53%). The format is functional.
The next series deals with 5-HT2A receptor (Homo sapiens, UniProt P28223). The series is described as follows: Displacement of [3H]-ketanserin from 5HT2A (unknown origin) at 10 uM incubated for 90 mins under dark condition by scintillation counting analysis relative to control. Conditions: probe [3H]-ketanserin.
Sequence of 5-HT2A receptor (P28223 whole entry): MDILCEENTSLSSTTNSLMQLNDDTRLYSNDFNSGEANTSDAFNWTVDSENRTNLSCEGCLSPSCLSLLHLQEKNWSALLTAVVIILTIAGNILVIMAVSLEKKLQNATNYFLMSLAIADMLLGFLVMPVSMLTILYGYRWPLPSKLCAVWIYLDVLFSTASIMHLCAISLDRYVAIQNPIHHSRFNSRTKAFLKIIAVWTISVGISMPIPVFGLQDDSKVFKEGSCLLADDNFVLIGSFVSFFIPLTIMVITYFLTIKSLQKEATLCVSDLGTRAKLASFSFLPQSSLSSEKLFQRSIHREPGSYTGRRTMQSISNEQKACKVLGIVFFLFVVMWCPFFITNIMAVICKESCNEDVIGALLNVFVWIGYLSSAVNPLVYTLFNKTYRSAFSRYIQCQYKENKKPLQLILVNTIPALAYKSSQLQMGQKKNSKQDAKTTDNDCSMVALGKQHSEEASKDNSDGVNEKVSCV
Series [4] has as its target Kappa-type opioid receptor (Homo sapiens) (UniProt P41145). The series is described as follows: Displacement of [3H]-U69593 from kappa opioid receptor (unknown origin) at 10 uM incubated for 90 mins under dark condition by scintillation counting analysis relative to control.
Series [5] in a line: Oral bioavailability in Sprague-Dawley rat at 20 mg/kg. It counts as ADME, organism-based. Conditions: in vivo. In short, it runs like this: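 Male Sprague-Dawley rats, 200–250 g, n = 3/group, randomly assigned; dosed 10 mg/kg iv or 20 mg/kg po in 10% DMSO:90% HP-β-CD. Retro-orbital blood sampled predose and 0.08 (iv only), 0.25, 0.5, 1, 2, 4, 8, 24 h. Noncompartmental analysis; Cmax read directly from plasma concentration–time plot; mean ± SEM.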

Series [6] in a line: Kinetic solubility of the compound in PBS at pH 7.4 measured after 2 hrs. Conditions: buffer, pH 7.4, 2 h. It counts as physicochemical.
The target in series [7] is 5-hydroxytryptamine receptor 1A (Homo sapiens) (UniProt P08908). The series is described as follows: Displacement of [3H]-8-OH-DPAT from human 5HT1A stably expressed in CHO cell membranes at 10 uM incubated for 90 mins under dark condition by scintillation counting analysis relative to control.
Sequence of 5-hydroxytryptamine receptor 1A (Homo sapiens) (P08908 whole entry): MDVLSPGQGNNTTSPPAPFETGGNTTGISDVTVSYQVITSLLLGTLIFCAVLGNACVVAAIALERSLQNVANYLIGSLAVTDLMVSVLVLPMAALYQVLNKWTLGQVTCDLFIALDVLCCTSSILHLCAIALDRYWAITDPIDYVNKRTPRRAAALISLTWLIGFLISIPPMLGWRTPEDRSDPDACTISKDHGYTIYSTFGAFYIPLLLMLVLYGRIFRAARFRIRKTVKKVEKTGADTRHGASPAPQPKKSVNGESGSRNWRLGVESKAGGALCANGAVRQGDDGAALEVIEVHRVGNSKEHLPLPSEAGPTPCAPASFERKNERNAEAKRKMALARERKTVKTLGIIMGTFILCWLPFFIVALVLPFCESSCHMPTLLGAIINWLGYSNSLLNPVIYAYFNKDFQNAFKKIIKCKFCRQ
Series [8] can be described thus: Half life in rat liver microsomes at 10 uM in presence of NADPH. It counts as ADME, Microsome.
The target of series [9] is T1, 5-hydroxytryptamine receptor 2C (Homo sapiens) (UniProt P28335).
T1 sequence (whole entry): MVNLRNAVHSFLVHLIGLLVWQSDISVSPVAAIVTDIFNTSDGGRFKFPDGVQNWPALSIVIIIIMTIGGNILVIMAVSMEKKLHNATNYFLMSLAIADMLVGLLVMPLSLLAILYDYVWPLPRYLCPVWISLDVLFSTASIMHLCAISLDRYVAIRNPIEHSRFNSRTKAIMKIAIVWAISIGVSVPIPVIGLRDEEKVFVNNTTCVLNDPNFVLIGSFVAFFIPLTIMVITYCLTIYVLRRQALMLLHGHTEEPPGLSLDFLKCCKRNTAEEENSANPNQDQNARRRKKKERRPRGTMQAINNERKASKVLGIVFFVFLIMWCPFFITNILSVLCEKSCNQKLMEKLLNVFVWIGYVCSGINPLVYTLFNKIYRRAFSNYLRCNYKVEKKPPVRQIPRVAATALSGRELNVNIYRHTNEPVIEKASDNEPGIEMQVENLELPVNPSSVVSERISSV
The series is described as follows: Displacement of [3H]-mesulergine from human 5HT2C expressed in HEKT cell membranes at 10 uM incubated for 90 mins under dark condition by scintillation counting analysis relative to control.

The nature of series [10]: Clearance in Sprague-Dawley rat at 10 mg/kg, iv. The format is ADME, organism-based. The settings on record: in vivo. Put shortly: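 Male Sprague-Dawley rats (200–250 g; n = 3/group) received a single iv dose in 10% DMSO:90% HP-β-CD. Retro-orbital blood was sampled before dosing and at 0.08, 0.25, 0.5, 1, 2, 4, 8 and 24 h. Plasma levels were measured. Parameters came from noncompartmental analysis, reported as mean ± SEM.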

The target in series [11] is GABA-A receptor; anion channel (Rattus norvegicus) (UniProt O09028+P15431+P18506+P18508+P19969+P20236+P23574+P23576+P28471+P28473+P30191+P62813+P63079+P63138+Q91ZM7+Q9ES14). The series is described as follows: Displacement of [3H]-muscimol from rat brain GABAA receptor at 10 uM incubated for 90 mins under dark condition by scintillation counting analysis relative to control.

In general, inhibition refers to the change of the read-out against control, counted positive when it falls. As a reminder, the CL/F is clearance divided by bioavailability, as obtained after extravascular dosing.

Sequence of Beta-1 adrenergic receptor (Homo sapiens) (P08588 whole entry, looked up): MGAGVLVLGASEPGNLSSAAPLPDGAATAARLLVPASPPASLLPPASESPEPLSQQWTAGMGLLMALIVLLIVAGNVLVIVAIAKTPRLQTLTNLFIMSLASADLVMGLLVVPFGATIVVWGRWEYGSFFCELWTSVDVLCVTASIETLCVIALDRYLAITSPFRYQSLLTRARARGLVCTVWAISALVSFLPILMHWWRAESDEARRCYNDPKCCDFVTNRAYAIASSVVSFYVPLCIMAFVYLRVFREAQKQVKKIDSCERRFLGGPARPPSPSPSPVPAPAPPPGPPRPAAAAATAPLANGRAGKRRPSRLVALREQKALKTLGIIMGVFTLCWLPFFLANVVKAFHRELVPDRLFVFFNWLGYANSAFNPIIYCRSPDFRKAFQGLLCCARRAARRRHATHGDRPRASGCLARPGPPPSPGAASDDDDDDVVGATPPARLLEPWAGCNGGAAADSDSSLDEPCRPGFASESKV
Sequence of 5-HT2B receptor (P41595 whole entry): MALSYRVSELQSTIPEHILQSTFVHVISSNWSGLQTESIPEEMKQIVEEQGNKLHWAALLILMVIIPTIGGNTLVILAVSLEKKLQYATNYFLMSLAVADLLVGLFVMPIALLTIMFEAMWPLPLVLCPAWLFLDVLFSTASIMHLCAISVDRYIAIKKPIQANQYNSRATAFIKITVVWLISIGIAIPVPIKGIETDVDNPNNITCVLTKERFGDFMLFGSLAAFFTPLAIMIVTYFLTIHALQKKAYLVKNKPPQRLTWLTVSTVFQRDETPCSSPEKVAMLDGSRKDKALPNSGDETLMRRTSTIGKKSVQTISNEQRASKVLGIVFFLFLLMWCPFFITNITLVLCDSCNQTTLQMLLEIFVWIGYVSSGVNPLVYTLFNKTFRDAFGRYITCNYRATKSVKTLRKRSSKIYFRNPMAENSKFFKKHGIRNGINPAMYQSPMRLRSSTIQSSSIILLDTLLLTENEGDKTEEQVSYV
Sequence of Kappa-type opioid receptor (Homo sapiens) (P41145 whole entry): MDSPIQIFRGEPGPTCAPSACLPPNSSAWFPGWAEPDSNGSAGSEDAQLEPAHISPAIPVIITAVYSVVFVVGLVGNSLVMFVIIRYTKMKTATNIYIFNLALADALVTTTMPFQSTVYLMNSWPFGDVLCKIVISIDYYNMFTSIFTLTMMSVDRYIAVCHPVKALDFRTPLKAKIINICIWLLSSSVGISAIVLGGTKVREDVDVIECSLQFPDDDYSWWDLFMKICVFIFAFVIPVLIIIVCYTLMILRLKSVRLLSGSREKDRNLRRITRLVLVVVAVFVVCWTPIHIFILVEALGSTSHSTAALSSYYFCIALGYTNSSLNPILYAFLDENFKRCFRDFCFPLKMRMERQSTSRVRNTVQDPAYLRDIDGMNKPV

For `O=C(NC[C@H](O)CO)[C@@H]1C[C@H](c2ccccc2)CCN1` (mixture of isomers), the inhibition in series [1] is -7.7%; in [2], -1.8%; in series [4] it was 13.4%; in series [7] it was 28.4%; in [9] it was 26.9%; in [11] it was 7%. For the same compound, the inhibition at 1.5 h, 10 µM at 5-HT2B receptor was -7.2%; on 5-HT2A receptor, -4.3%. In [3], this compound gave a CL/F of 182 mL/min/kg. The Activity in the series on Rattus norvegicus is 92%. This compound returned a F in series [5] of 36.3%. Also, the Kinetic_solubility in series [6] was greater than 100 µM. Besides, the t1/2 in [8] was greater than 4 h. For the same compound, the CL in [10] was 54.7 mL/min/kg.
